The text below walks through data of paper PMC10141526 (The Journal of Biological Chemistry, 2023).

For one assay, the system named is CD69. Briefly: Flow cytometry, surface expression of CD69 after Mn2+ activation. Format: cell-based, mouse (NOD, BALB/c). The conditions noted are these: PBMC and spleen, Mn2+ 30 min. Background: Flow cytometry measures light scatter and fluorescence of single cells or particles in a stream.
A further assay concerns CD25. The assay is described as follows: Flow cytometry, surface expression of CD25 after Mn2+ activation. The class given is cell-based, mouse (NOD, BALB/c). The conditions noted are these: PBMC and spleen, Mn2+ 30 min.
The next assay has as its system CD40. The assay is described as follows: Flow cytometry, surface expression of CD40 after Mn2+ activation. Format: cell-based, mouse (NOD, BALB/c). Summed up:
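Flow cytometry on unfractionated PBMC from NOD and BALB/c mice ± Mn2+ activation, stained for CD4, CD40, CD18, CD11a and CD11b with isotype controls (1 to 3 × 10^5 cells). CD40 assessed in CD4hi, CD4lo (Th40) and CD4-negative subsets of the lymphocyte gate, read as overall mean fluorescence intensity. Two-tailed t test.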

For another assay, the system named is CD154. The assay is described as follows: Flow cytometry, surface expression of CD154 after Mn2+ activation. The class given is cell-based, mouse (NOD, BALB/c). The conditions noted are these: PBMC and spleen, Mn2+ 30 min.
Assay [1] relates to CD11a. Briefly: Flow cytometry, surface expression of CD11a after Mn2+ activation. Format: cell-based, mouse (NOD, BALB/c). Summed up: (§1)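 NOD and BALB/c PBMC, isolated over density medium and used without further purification, were stained with or without Mn2+ activation for CD4, CD40, CD18, CD11a and CD11b, with isotype controls (1 to 3 × 10^5 cells per stain). Flow cytometry, lymphocyte gate split into CD4hi (conventional CD4), CD4lo (Th40) and CD4-negative cells. CD11a or CD11b surface expression compared ± Mn2+.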

The subject of assay [2] is CD18. The assay is described as follows: Flow cytometry, surface expression of CD18 after Mn2+ activation. Format: cell-based, mouse (NOD, BALB/c). In outline:
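Density-medium-purified PBMC from NOD and BALB/c mice, unactivated or Mn2+-activated, stained for CD4, CD40, CD18, CD11a and CD11b against isotype controls; 1 to 3 × 10^5 cells per stain. Lymphocytes gated as CD4hi, CD4lo (Th40) or CD4-negative, then CD18hi and CD18lo populations scored. One-way ANOVA with Tukey's multiple comparisons test.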

The test system of assay [3] is CD11b. Briefly: Flow cytometry, surface expression of CD11b after Mn2+ activation. Format: cell-based, mouse (NOD, BALB/c). In outline: as §1
The test system of assay [4] is CD18. Briefly: Control immunoprecipitation. Format: binding, mouse (NOD). The conditions noted are these: NOD cell lysates; OVA-pep IP, control for KGYY15.
Assay [5] has as its system CD11b. Briefly: Control immunoprecipitation. Format: binding, mouse (NOD). The conditions noted are these: NOD cell lysates; OVA-pep IP, control for KGYY15.
In assay [6] the test system is CD11a. The assay is described as follows: Control immunoprecipitation. The class given is binding, mouse (NOD). The conditions noted are these: NOD cell lysates; OVA-pep IP, control for KGYY15.
The target in assay [7] is FITC-conjugated mouse KGYY15 (mouse). Briefly: flow cytometry on cells.
Assay [8] concerns integrin α5β1 (CD49e/CD29). The conditions noted are these: cited from earlier work.
In another assay the test system is integrin αIIbβ3. The conditions noted are these: cited from earlier work.
The subject of assay [9] is integrin αMβ2 (CD11b/CD18). The conditions noted are these: cited from earlier work.
Where [10] appears, read: PBMC conventional CD4 T cells, both strains.
Where [11] appears, read: PBMC, BALB/c Th40, NOD Th40 and CD4-negative cells.
The mark [12] stands for this setting: spleen cells, two mouse strains.
The mark [13] stands for this setting: PBMC, any cell type, either strain.

As for `[Mn+2]` [Mn^2+, manganese divalent ions], the “surface expression of CD69” value in the assay on CD69 is recorded as “None of the three molecules was affected”. The “surface expression of CD25” value with CD25 was “None of the three molecules was affected”. For the same molecule, the entries for the “surface expression of CD40” value in the assay on CD40 (setting [10]) and with CD40 (setting [12]) were “did not change surface expression of CD40 or CD18” and “did not reveal any change”, respectively. In addition, in the assay on CD40 (PBMC, NOD and BALB/c), the “percentage of cells expressing CD40 on surface” value is listed as “did not increase the percentage of cells expressing CD40”. Also, the “intensity of CD40 surface expression” value in the assay on CD40 (setting [11]) is “significantly elevated”. In addition, the “surface expression of CD154” value in the assay on CD154 is listed as “None of the three molecules was affected”. Also, the figures for the “surface expression of CD11a” value in the assay with CD11a [1] (setting [13]) and with CD11a [1] (setting [12]) were “no change” and “did not reveal any change”, respectively. The “surface expression of CD18” value is “did not change surface expression of CD40 or CD18” with CD18 [2] (setting [10]) and “did not reveal any change” with CD18 [2] (setting [12]). Besides, in the assay on CD18 [2] (setting [11]), the CD18hi population result was “decrease in the CD18^hi population”. In addition, the CD18lo population result in the assay on CD18 [2] (setting [11]) is “corresponding increase in the CD18^lo population”. Moreover, the “surface expression of CD11b” value in the assay on CD11b [3] (setting [13]) is “no change”; in the assay with CD11b [3] (setting [12]), “did not reveal any change”.

With “OVA-peptide: unrelated peptide, the 17-amino-acid OVA (323–339) peptide, control for KGYY15 (KISQAVHAAHAEINEAG; UniProt P01012 323-339, looked up, fragment)”, the “immunoprecipitation of CD18 (control)” value in the assay on CD18 [4] is “No CD11a, CD11b, or CD18 was immunoprecipitated”. For the same molecule, the “immunoprecipitation of CD11b (control)” value in the assay on CD11b [5] is given as “No CD11a, CD11b, or CD18 was immunoprecipitated”. For the same molecule, in the assay with CD11a [6], the “immunoprecipitation of CD11a (control)” value is “No CD11a, CD11b, or CD18 was immunoprecipitated”.

“recombinant CD11a/CD18 (R&D Systems cat# 3868-AV-050) (from UniProt P20701 26-1090; P05107 23-700) (complex)” yielded a percent reduction of KGYY15-FITC staining of NAMALWA cells in assay [7] of 29.4%.

In assay [7], “recombinant CD11b/CD18 (R&D Systems cat# 4047-AM-050) (from UniProt P11215 17-1104; P05107 23-700) (complex)” showed a percent reduction of KGYY15-FITC staining of NAMALWA cells of 22.7%.

B1: CD154: natural CD40-ligand, whole protein (protein, UniProt P27548 112-260, looked up)
CD40 ligand, soluble form: MQRGDEDPQIAAHVVSEANSNAASVLQWAKKGYYTMKSNLVMLENGKQLTVKREGLYYVYTQVTFCSNREPSSQRPFIVGLWLKPSSGSERILLKAANTHSSSQLCEQQSVHLGGVFELQAGASVFVNVTEASQVIHRVGFSSFGLLKL
B1: the binding to integrin result (in [8]; in the assay on integrin αIIbβ3; in [9]) was “binds” each time.
